Bioassay records deposited in PubChem BioAssay by Broad Institute.
Hits are enriched below; roughly 2.8% of the tested compounds scored in any of these assays.
E-sel inducer: induces E-selectin expression in human endothelial cells; P16581; HUVEC E-selectin immunofluorescence imaging; normalized: neutral wells 0, TNF-alpha wells 100; activation, % at 7.58 µM; actives 0.37% (n = 260,000); AID 686992;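 active = mean E-selectin-positive cell signal at least 10% of the positive control, reached in at least 60% of replicates, without over 20% cell loss; inconclusive = no rule given, readout overlaps actives, possibly toxicity-flagged; inactive = the rest, including those meeting only one limit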
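Assay system: HUVEC primary endothelial cells. Input: 3,000 HUVEC seeded per well. Doses: one compound dose added by pin transfer. Read-out basis: % PE-positive cells. Benchmarks: TNF-alpha high, DMSO low. Detection: immunofluorescence imaging. Buffer or medium: EGM-2, gelatin.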
SIRT5 block: blocks human SIRT5 desuccinylation of peptide | Q9NXA8 | Purified SirT5, succinyl-peptide AMC, trypsin-coupled fluorescence | inhibition, % at 15 µM | actives 1.1% (n = 330,000) | AID 652115; in the data active = inhibition above about 15%; inconclusive = no clear call, values can overlap the other calls
Target sequence (Q9NXA8 whole entry, looked up): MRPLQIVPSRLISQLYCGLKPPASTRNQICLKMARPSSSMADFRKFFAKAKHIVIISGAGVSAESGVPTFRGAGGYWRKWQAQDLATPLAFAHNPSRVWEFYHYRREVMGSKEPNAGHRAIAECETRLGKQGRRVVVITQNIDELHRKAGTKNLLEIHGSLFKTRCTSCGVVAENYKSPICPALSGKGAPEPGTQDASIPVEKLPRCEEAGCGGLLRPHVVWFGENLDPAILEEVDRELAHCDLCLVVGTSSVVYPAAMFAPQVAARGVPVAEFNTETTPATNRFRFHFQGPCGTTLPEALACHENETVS
DENV2 CPE rescue: protects cells from dengue virus 2 cytopathic effect | actives 1.7% (n = 350,000) | AID 651640 | CPE inhibition, % at 9.99 µM | DENV2-infected cells, cytopathic effect rescue, plate reader; in the data active = CPE inhibition above about 20%, passing the limit was not always enough; inconclusive = no clear call, values can overlap the other calls; tested in BHK-21 cells;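 note: 0% = median of neutral control wells and 100% = median of positive control wells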
* = called active by the depositor; ? = inconclusive; / = not tested or not shown; ! = not confirmed by another sample.

SMILES	E-sel inducer	SIRT5 block	DENV2 CPE rescue
CO[C@H]1CN(C)C(=O)c2cc(NC(=O)C3CC3)ccc2OC[C@H](C)N(Cc2ccccc2)C[C@@H]1C	0	4	8
Cc1noc(C)c1NC(=O)Nc1cccc2c1O[C@H](CN(C)Cc1ccc(Oc3ccccc3)cc1)[C@@H](C)CN([C@H](C)CO)C2=O	0	-4	-8
O=C(NC1CCCC1)C(c1ccco1)N1CCC(O)(c2ccc(Cl)cc2)CC1 (stereo not drawn)	0	-4	-4
C[C@@H]1CCCCO[C@H](CN(C)S(=O)(=O)c2ccc(F)cc2)[C@@H](C)CN([C@H](C)CO)C(=O)c2cc(NS(C)(=O)=O)ccc2O1	1	-4	11
COCCNC(=O)C[C@H]1C[C@@H]2c3cc(NC(=O)Nc4ccc(OC)cc4)ccc3O[C@@H]2[C@H](CO)O1	0	/	?
COc1ccc(-c2c(C(=O)c3ccccc3)[nH]c(N)c2C(=O)c2ccc(Br)cc2)cc1OC	-1	-1	?
O=C(C[C@H]1C[C@@H]2c3cc(NC(=O)c4cccnc4)ccc3O[C@@H]2[C@@H](CO)O1)NCc1ccccn1	-1	5	-5
COc1ccccc1S(=O)(=O)N[C@H]1CC[C@H](CCNC(=O)C2CCC2)O[C@@H]1CO	0	0	-1
Cc1noc(C)c1S(=O)(=O)Nc1ccc2c(c1)CC(=O)N([C@@H](C)CO)C[C@@H](C)[C@H](CN(C)S(=O)(=O)c1c(C)noc1C)O2	1	-1	2
C[C@@H]1CCCCO[C@@H](CN(C)C(=O)Nc2ccc3c(c2)OCO3)[C@H](C)CN([C@@H](C)CO)C(=O)c2cc(NC(=O)Nc3ccc(F)cc3)ccc2O1	0	1	-2
O=c1ccc(S(=O)(=O)N2CCCC2)cn1Cc1nc(-c2ccc(F)cc2)no1	0	-4	9
C[C@@H]1CN([C@H](C)CO)C(=O)Cc2cc(NC(=O)CCCCCC(=O)Nc3ccccc3N)ccc2O[C@@H]1CN(C)CC1CC1	0	-2	11
CCNC(=O)c1cc2c(c(-c3cccc(-c4cncnc4)c3)n1)[C@@H](CCO)N(C(C)=O)C2	0	0	40*!
CC(/C=C\c1ccccc1)=C/C(=O)O	0	-2	2
C[C@H]1CCCCO[C@@H](CN(C)C(=O)CCCN(C)C)[C@@H](C)CN([C@@H](C)CO)C(=O)c2cc(NC(=O)Cc3ccccc3)ccc2O1	/	0	-2
CN1C(=O)/C(=C2\SC(N3CCCCCC3)=NC2=O)c2ccccc21	/	32*	/
O=C(Cc1ccccn1)N1CC2(C1)[C@H](c1ccccc1)[C@@H](CO)N2C(=O)c1ccncc1	0	1	45*
CN(C)c1ccc2c(c1)[C@@H]1C[C@@H](CC(=O)NCc3ccc(Oc4ccccc4)cc3)O[C@@H](CO)[C@@H]1O2	0	15	0
O=C(COc1ccccc1)NCC(=O)N/N=C/c1ccc(Br)cc1	0	0	70*
Cc1ccc(S(=O)(=O)N(C)C[C@@H]2OCCCC[C@H](C)Oc3ccc(NC(=O)Nc4ccc(C(F)(F)F)cc4)cc3C(=O)N([C@H](C)CO)C[C@@H]2C)cc1	/	5	23*
C[C@@H]1CN([C@H](C)CO)S(=O)(=O)c2ccc(-c3ccc(F)cc3)cc2O[C@@H]1CN(C)CC1CC1	92*	-2	13
CC(=O)NCCC(=O)Nc1cc(S(=O)(=O)N2CCCCC2)ccc1N1CCN(C)CC1	0	-3	31*
Cc1noc(C)c1S(=O)(=O)Nc1cccc2c1O[C@H](CN(C)Cc1ccncc1)[C@H](C)CN([C@H](C)CO)C2=O	17	-4	?
Cc1ccc(S(=O)(=O)Nc2ccc3c(c2)C(=O)N([C@@H](C)CO)C[C@H](C)[C@@H](CN(C)C(=O)Nc2cccc4ccccc24)OCCCC[C@@H](C)O3)cc1	0	16*	1
Cc1c(NC(=O)c2ccc(NC(=O)C3CC3)cc2)cccc1C(=O)O	-1	20*	-5
SMILES	E-sel inducer	SIRT5 block	DENV2 CPE rescue
C[C@@H]1CN([C@H](C)CO)C(=O)c2cc(NC(=O)Nc3ccc4c(c3)OCO4)ccc2O[C@@H](C)CCCCO[C@@H]1CN(C)S(=O)(=O)c1cn(C)cn1	0	-4	1
Cc1nn(CCO)c2ncc(C(=O)c3cc(Cl)ccc3O)cc12	0	3	1
CN(C)CC(=O)Nc1ccc2c(c1)[C@@H]1C[C@H](CC(=O)NCc3ccccc3)O[C@H](CO)[C@@H]1O2	-1	-3	-6
COc1ccc(NC(=S)NC(=O)/C=C/c2cccs2)cc1	/	-1	18
CCCNC(=O)N1C[C@H](C)[C@@H](OC)CN(C)C(=O)c2ccc(NS(C)(=O)=O)cc2OC[C@H]1C	0	-6	7
O=C(CN1CCOCC1)N1CCCCN2[C@H](C1)[C@@H](c1ccc(/C=C/c3ccccc3)cc1)[C@@H]2CO	0	-2	6
COCC(=O)N1CC2(C1)[C@H](c1ccccc1)[C@H](CO)N2C(=O)c1ccncc1	0	3	4
COc1ccccc1Nc1nc(NCCCCO)nc(N2CCCC2)n1	0	/	86*
CCCNC(=O)N1CC2(CCN(S(=O)(=O)c3cccc(OC)c3)CC2)c2c(n(C)c3cc(OC)ccc23)[C@@H]1CO	0	4	-11
C[C@H]1CN([C@@H](C)CO)C(=O)c2cc(NS(=O)(=O)c3ccc(F)cc3)ccc2O[C@H]1CN(C)S(=O)(=O)c1ccc(Cl)cc1	-1	-3	26*
Cc1cccc(S(=O)(=O)N(C)C[C@H]2OCc3ccccc3-c3c(n(C)c4ccccc34)C(=O)N([C@@H](C)CO)C[C@H]2C)c1	0	5	1
Cc1noc(C)c1NC(=O)Nc1cccc2c1O[C@H](CN(C)Cc1ccc(C(=O)O)cc1)[C@H](C)CN([C@@H](C)CO)C2=O	/	0	26*
OC[C@@H]1Nc2ccc(C#Cc3ccc(F)cc3)cc2[C@H]2[C@@H]1CCN2Cc1ccc2c(c1)OCO2	0	/	-33
COc1cccc(C#Cc2ccc([C@@H]3[C@H]4CN(S(=O)(=O)c5ccccc5C)CC(=O)N4[C@H]3CO)cc2)c1	-1	-3	8
Cc1ccc(NC(=O)C2CCCCC2)cc1C	0	/	70*
C[C@@H]1CCCCO[C@@H](CN(C)C(=O)CCCN(C)C)[C@@H](C)CN([C@H](C)CO)C(=O)c2cc(NC(=O)Cc3ccccc3)ccc2O1	/	3	142*
C[C@H]1CN([C@@H](C)CO)C(=O)c2cccc(NC(=O)c3ccncc3)c2O[C@H]1CN(C)Cc1ccc(C(=O)Nc2ccccc2N)cc1	51*	/	44*
COc1ccccc1CN1CC[C@H]2[C@H](CO)Nc3ccc(-c4ccc(C(=O)N(C)C)cc4)cc3[C@H]21	/	3	-14
Cc1ccc(S(=O)(=O)Nc2ccc3c(c2)CC(=O)N([C@H](C)CO)C[C@@H](C)[C@@H](CN(C)CC2CCCCC2)O3)cc1	/	11	16
Cc1ccc(Cn2c(O)c(N=NC(=S)Nc3ccccc3F)c3ccccc32)cc1	-1	18*	-10
O=C1C=C(O)c2cccc(O)c2C1=O	/	/	44*
C[C@H](CO)N1C[C@H](C)[C@H](CN(C)S(=O)(=O)c2ccccc2)OCCCC[C@H](C)Oc2ccc(NC(=O)NC3CCCCC3)cc2C1=O	0	5	-6
